Assay [1] deals with T1, 5-hydroxytryptamine receptor 7 (Rattus norvegicus, UniProt P32305). Kind of assay: Binding affinity against Rat 5-hydroxytryptamine 7 receptor using [3H]5-HT.
In assay [2] the target is T2, 5-hydroxytryptamine receptor 1A (Homo sapiens, UniProt P08908).
T2 sequence (P08908 whole entry): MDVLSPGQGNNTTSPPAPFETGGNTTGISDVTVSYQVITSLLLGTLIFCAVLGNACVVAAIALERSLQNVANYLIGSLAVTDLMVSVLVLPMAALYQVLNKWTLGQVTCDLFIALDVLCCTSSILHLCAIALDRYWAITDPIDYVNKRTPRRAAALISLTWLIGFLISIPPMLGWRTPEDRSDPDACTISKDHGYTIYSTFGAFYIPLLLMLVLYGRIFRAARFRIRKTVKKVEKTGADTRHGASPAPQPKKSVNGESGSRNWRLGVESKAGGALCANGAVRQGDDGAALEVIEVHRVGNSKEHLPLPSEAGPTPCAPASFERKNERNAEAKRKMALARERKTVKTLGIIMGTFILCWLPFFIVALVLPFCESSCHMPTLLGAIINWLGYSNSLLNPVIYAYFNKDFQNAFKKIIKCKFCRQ

In assay [3] the target is T3, D(2) dopamine receptor (Homo sapiens, UniProt P14416). The assay is described as follows: Binding affinity was measured on cloned Human D2A Receptor which is labeled by [3H]raclopride.
The target of assay [4] is T3, D(2) dopamine receptor. The assay is described as follows: Displacement of [3H]raclopride from human Dopamine receptor D2A. Summed up: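 Cloned human D2A receptor expressed in mouse fibroblast Ltk- cell membranes. Competition against [3H]raclopride binding, following an earlier method. Ki by nonlinear regression, mean ± SE of 2–3 experiments.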
For orientation: Loss of bound radioactivity is the signal in a displacement assay; it reports binding, not function.

Assay [5] deals with T1, 5-hydroxytryptamine receptor 7. Kind of assay: Displacement of [3H]5-HT from over-expressed rat 5-hydroxytryptamine 7 receptor. An outline of the steps: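 Cloned rat 5-HT7 receptor in CHO or Sf9 cell membranes, in 50 mM Tris-HCl, 4 mM MgCl2, 1 mM EDTA, pH 7.4; 30-40 pM receptor. Competition against 0.8 nM [3H]5-HT, 60 min at 30 °C. Nonspecific binding defined with 10 μM methiothepin. Filtration, scintillation counting. Ki by nonlinear regression, mean ± SE of 2–3 experiments.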

Assay [6] deals with T2, 5-hydroxytryptamine receptor 1A. The assay is described as follows: Binding affinity was measured on cloned human 5-hydroxytryptamine 1A receptor which is labeled by [3H]8-OH-DPAT. An outline of the steps: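 Membranes from CHO cells expressing cloned human 5-HT1A receptor, in 50 mM Tris-HCl, 4 mM MgCl2, pH 7.4; about 40 pM receptor. Competition against 1 nM [3H]8-OH-DPAT, 60 min at 30 °C. Nonspecific binding defined with 10 μM WAY-100635. Filtration, liquid scintillation counting. Ki by nonlinear regression, mean ± SE of 2–3 experiments.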

Assay [7] addresses T4, 5-hydroxytryptamine receptor 1A (Rattus norvegicus, UniProt P19327).
T4 sequence (P19327 whole entry): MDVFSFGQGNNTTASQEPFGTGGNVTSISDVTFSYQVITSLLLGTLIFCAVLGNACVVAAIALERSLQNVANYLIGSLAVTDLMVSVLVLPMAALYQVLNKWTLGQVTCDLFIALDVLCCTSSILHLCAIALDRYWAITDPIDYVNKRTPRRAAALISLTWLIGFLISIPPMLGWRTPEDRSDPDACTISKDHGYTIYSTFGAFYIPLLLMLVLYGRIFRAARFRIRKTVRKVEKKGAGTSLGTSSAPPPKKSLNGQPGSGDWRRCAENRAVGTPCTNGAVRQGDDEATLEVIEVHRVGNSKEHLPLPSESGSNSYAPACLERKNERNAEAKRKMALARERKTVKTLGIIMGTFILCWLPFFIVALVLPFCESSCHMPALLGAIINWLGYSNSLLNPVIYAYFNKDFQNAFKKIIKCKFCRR
The assay is described as follows: Binding affinity was measured on cloned rat 5-hydroxytryptamine 1A receptor which is labeled by [3H]8-OH-DPAT.

The term Ki denotes the dissociation constant of the complex between target and ligand, obtained from inhibition or displacement.

T3 sequence (P14416 whole entry): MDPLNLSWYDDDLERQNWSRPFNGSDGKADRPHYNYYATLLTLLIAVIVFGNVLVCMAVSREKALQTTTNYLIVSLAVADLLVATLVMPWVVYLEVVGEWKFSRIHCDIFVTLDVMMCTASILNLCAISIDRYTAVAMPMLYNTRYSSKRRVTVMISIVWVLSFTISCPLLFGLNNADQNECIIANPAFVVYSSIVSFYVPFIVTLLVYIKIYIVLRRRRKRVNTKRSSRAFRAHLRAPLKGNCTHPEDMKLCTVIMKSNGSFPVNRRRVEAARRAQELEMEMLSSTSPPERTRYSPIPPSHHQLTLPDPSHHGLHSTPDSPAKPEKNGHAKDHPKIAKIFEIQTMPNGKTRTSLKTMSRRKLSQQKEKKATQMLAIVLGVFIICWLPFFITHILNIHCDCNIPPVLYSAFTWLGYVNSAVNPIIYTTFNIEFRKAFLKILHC
T1 sequence (P32305 whole entry): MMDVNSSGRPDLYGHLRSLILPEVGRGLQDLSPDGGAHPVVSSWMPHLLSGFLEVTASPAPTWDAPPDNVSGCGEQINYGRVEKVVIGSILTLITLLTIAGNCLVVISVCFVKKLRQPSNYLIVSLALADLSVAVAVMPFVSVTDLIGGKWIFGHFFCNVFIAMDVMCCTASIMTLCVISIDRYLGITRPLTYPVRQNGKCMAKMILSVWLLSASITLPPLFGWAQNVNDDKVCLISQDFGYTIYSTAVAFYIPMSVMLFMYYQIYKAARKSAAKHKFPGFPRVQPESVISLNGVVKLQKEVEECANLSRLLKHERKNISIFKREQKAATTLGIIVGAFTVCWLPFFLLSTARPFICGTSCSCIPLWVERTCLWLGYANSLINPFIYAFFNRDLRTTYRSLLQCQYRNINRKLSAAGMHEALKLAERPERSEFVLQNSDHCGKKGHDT

Take `CCCN(CCC)[C@@H]1CCc2cccc(O)c2C1`: in assay [1], the inhibitory constant (Ki) amounted to 8.81 nM.
As to `CN1CCc2ccc3c4c2[C@H]1Cc1cccc(c1-4)C3`, the inhibition constant Ki in assay [2] came out at 40.7 nM; in assay [3], 83.2 nM; in assay [1] it was 6.9 nM.
As for `CCO[C@@]1(CC)c2cccc3c2-c2c1ccc1c2[C@@H](C3)N(C)CC1`, the Ki amounted to 24.5 nM in assay [4], 3.05 nM in assay [5] and 19.1 nM in assay [6].
The corresponding values for `CO[C@@]1(C)c2cccc3c2-c2c1ccc1c2[C@@H](C3)N(C)CC1` are 71 nM, 1.1 nM and 16.9 nM.
Take `C[C@@H]1c2cccc3c2-c2c1ccc1c2[C@@H](C3)N(C)CC1`: the Ki was 5.05 nM in assay [2], 19.4 nM in assay [3] and 3.36 nM in assay [1].
On to `Cc1cccc2c1-c1cccc3c1[C@@H](C2)N(C)CC3`, for which the inhibition constant Ki amounted to 14.4 nM in assay [2] and 38.3 nM in assay [1].
Consider `NCCc1c[nH]c2ccc(C(N)=O)cc12`, for which the affinity in assay [1], expressed as Ki, was 0.029 nM. That is a picomolar value.
For the compound `CN1CCc2ccc3c4c2[C@H]1Cc1cccc(c1-4)[C@@H]3O`, the inhibition constant (Ki) in assay [4] came to 215 nM; in assay [5] it was 103 nM; in assay [7], 1210 nM.
Take `C[C@H]1c2cccc3c2-c2c1ccc1c2[C@@H](C3)N(C)CC1`: the Ki was determined as 31.1 nM in assay [2], 39.2 nM in assay [3] and 5.6 nM in assay [1].
Regarding `CN1CCc2ccc3c4c2[C@H]1Cc1cccc(c1-4)C3=O`, the values for the inhibition constant (Ki) in assay [4], in assay [5] and in assay [7] were 317 nM, 291 nM and 140 nM, respectively.
For the compound `CN1CCc2ccc3c4c2[C@H]1Cc1cccc(c1-4)[C@]3(C)O`, the values for the Ki in assay [4], in assay [5] and in assay [7] were 26 nM, 4.3 nM and 61.5 nM, respectively.
For the compound `CC(=O)N[C@@H]1c2cccc3c2-c2c1ccc1c2[C@@H](C3)N(C)CC1`, the Ki in assay [4] was 3650 nM; in assay [5], 538 nM; in assay [6], 204 nM.
For `CN1CCc2ccc3c4c2[C@H]1Cc1cccc(c1-4)[C@H]3N`, in that order: 261 nM, 13.4 nM and 142 nM.
In assay [1], `CN1CCc2cccc3c2[C@H]1Cc1ccc(O)c(O)c1-3` [APOMORPHINE] displayed an inhibitory constant (Ki) of 188 nM.
On to `CN1CCc2ccc3c4c2[C@H]1Cc1cccc(c1-4)[C@H]3O`, for which the results for the Ki in assay [4], in assay [5] and in assay [7] were 23.8 nM, 13.5 nM and 31 nM, respectively.
With `CC(=O)N[C@H]1c2cccc3c2-c2c1ccc1c2[C@@H](C3)N(C)CC1`, the Ki in assay [4] was 7980 nM; in assay [5], 1320 nM; in assay [6] it was 716 nM.
Take `CN1CCc2ccc3c4c2[C@H]1Cc1cccc(c1-4)[C@@H]3N`: the results for the Ki in assay [5] and in assay [6] were 18 nM and 355 nM, respectively.
As for `CO[C@]1(C)c2cccc3c2-c2c1ccc1c2[C@@H](C3)N(C)CC1`, the values for the Ki in assay [4], in assay [5] and in assay [6] were 7.1 nM, 1.1 nM and 17.3 nM, respectively.
The corresponding values for `CCO[C@]1(CC)c2cccc3c2-c2c1ccc1c2[C@@H](C3)N(C)CC1` are 70.8 nM, 25.7 nM and 1.84 nM.
For the compound `CN1CCc2ccc3c4c2[C@H]1Cc1cccc(c1-4)[C@@]3(C)O`, the Ki was determined as 182 nM in assay [4], 27.7 nM in assay [5] and 315 nM in assay [7].
As for `CCCN(CCC)[C@H]1CCc2c(F)ccc(O)c2C1`, the Ki was determined as 87 nM in assay [2], 3760 nM in assay [3] and 3180 nM in assay [1].

(Values after ChEMBL document CHEMBL1132996, “Derivatives of (R)-1,11-methyleneaporphine: synthesis, structure, and interactions with G-protein coupled receptors” (J Med Chem, 2000).)
